According to ChEMBL document CHEMBL1773050, “Identification of inhibitors that block vaccinia virus infection by targeting the DNA synthesis processivity factor D4” (J Med Chem, 2011):
Values after ≈ are worked out from the molar mass of the structure shown.

Tests used:
[1] = molecular target: Uracil-DNA glycosylase (Vaccinia virus (strain Western Reserve) (VACV) (Vaccinia virus (strainWR)), UniProt P04303); experiment: Inhibition of Vaccinia virus WR strain processivity factor D4 interaction with A20 protein assessed as inhibition of E9 DNA polymerase-mediated DIG-dUTP incorporation into DNA strand by rapid plate assay; parameters: species or system Orthopoxvirus vaccinia
In short: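 Annealed biotinylated primer/100-bp template was coated on streptavidin plates. Compounds were 2-fold serial dilutions in DMSO. After 37 °C for 30 min, DIG-ELISA was read at 405 nm and normalised to DMSO and EDTA controls. Triplicates were used across at least three experiments.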

[2] = molecular target: Uracil-DNA glycosylase (Vaccinia virus (strain Western Reserve) (VACV) (Vaccinia virus (strainWR))) (UniProt P04303); experiment: Binding affinity at Vaccinia virus WR strain D4 assessed as melting temperature at 50 uM by thermofluor method
In short: (§1)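 Native D4 at 4 μM, His-tag removed and dialysed into buffer, was tested with or without 50 μM compound (final, 1% DMSO). Buffer was 25 mM Tris pH 7.2, 0.15 M NaCl, 5 mM ZnCl2, with Sypro Orange. Fluorescence was read from 25 to 80 °C at 1 °C/min. Tm is the unfolding midpoint, and ΔTm is Tm minus the DMSO mock. At least three independent experiments were run.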

BSC-1 = experiment: (§2) Cytotoxicity against african green monkey BSC1 cells infected with Vaccinia virus assessed as lactate dehydrogenase release after 20 hrs by microplate reader; type: cell-based; conditions: chlorocebus aethiops, bsc-1, 20 h
In short: (§3)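 BSC-1 cells, seeded at 1 × 10^4 cells/well for 24 h, then received inhibitors at 2-fold serial dilutions in fresh medium with 1% DMSO for 20 h. LDH release into the medium was read at 492 nm after 30 min with reaction mixture in the dark. 2% Triton X-100 gave maximal release and 1% DMSO served as baseline. Triplicates were used, with three independent repeats, giving CC50.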

[3] = molecular target: Uracil-DNA glycosylase (Vaccinia virus (strain Western Reserve) (VACV) (Vaccinia virus (strainWR))) (UniProt P04303); experiment: Binding affinity at Vaccinia virus WR strain D4 assessed as change in unfolding transition temperature at 50 uM by thermofluor method; in short: as §1
Vaccinia virus = experiment: Antiviral activity against Vaccinia virus infected in BSC-1 cells by plaque reduction assay; type: functional, organism-based; conditions: Orthopoxvirus vaccinia
[4] = Selectivity index, CC50 for African green monkey BSC-1 cells to EC50 for Vaccinia virus; type: toxicity, cell-based; conditions: read-out: Ratio CC50/EC50
[5] = Solubility of the compound in phosphate buffer by chemiluminescence of total nitrogen contents; type: physicochemical
[6] = as §2; type: cell-based, BSC-1; conditions: chlorocebus aethiops, BSC-1 cells infected with Vaccinia virus; in short: as §3

COc1ccc(Nc2nc(Nc3ccc(OC)cc3OC)nc(N3CCOCC3)n2)c(OC)c1
IC50 [1]: > 200 µM | Tm [2]: 35 °C | CC50 (BSC-1): 170 µM | ΔTm [3]: -3.4 °C

CCOc1ccc2c(c1)C1CC=CC1[C@H](c1ccccc1Cl)N2 (stereo partly specified)
IC50 [1]: 221 µM | EC50 (Vaccinia virus): 22.4 µM | selectivity ratio [4]: 9 | Tm [2]: 35.2 °C | CC50 (BSC-1): > 200 µM | ΔTm [3]: -5 °C

Oc1ccc(Cl)cc1Sc1cc(Cl)ccc1O [FENTICLOR]
IC50 [1]: 38.5 µM | EC50 (Vaccinia virus): 18.7 µM

Cc1ccc2oc(-c3ccc(Cl)cc3)c(O)c(=O)c2c1
IC50 [1]: 195 µM | Tm [2]: 36.4 °C | CC50 (BSC-1): > 200 µM | ΔTm [3]: -2 °C

COc1ccc(Nc2c(-c3cc(Br)ccc3O)nc3ncccn23)cc1OC
IC50 [1]: 200 µM | EC50 (Vaccinia virus): 67.6 µM | selectivity ratio [4]: 3 | Tm [2]: 38.3 °C | CC50 (BSC-1): > 200 µM | ΔTm [3]: -0.1 °C

COc1ccc(NCc2nc3ccccc3n2CCOc2ccc(C)cc2)cc1
IC50 [1]: > 200 µM | EC50 (Vaccinia virus): 5.5 µM | selectivity ratio [4]: 22 | Tm [2]: 35.2 °C | CC50 (BSC-1): 121 µM | ΔTm [3]: -3.2 °C

Fc1ccc(Nc2c(-c3ccccn3)nc3ccc(Cl)cn23)cc1
IC50 [1]: > 200 µM | EC50 (Vaccinia virus): 3.8 µM | selectivity ratio [4]: 53 | Tm [2]: 34.7 °C | CC50 (BSC-1): > 200 µM | ΔTm [3]: -3.7 °C

COc1ccc(C)cc1N(CC(=O)N1CCC(C)CC1)S(=O)(=O)c1ccc(C)cc1
IC50 [1]: 175 µM | Tm [2]: 33.6 °C | CC50 (BSC-1): > 200 µM | ΔTm [3]: -4.8 °C

COC(=O)CC1Oc2ccc(C)cc2-n2cc(-c3ccc(F)cc3)nc21 (stereo unspecified)
IC50 [1]: > 200 µM | EC50 (Vaccinia virus): > 200 µM | selectivity ratio [4]: 0.4 | Tm [2]: 32.2 °C | CC50 (BSC-1): 84.1 µM | ΔTm [3]: -6.6 °C

O=S(=O)(c1ccc(C2=CSC(Nc3ccc(F)cc3)N2CCCCCCO)cc1)N1CCCC1 (stereo unspecified)
IC50 [1]: > 200 µM | EC50 (Vaccinia virus): 3.2 µM | selectivity ratio [4]: 63 | Tm [2]: 35.1 °C | CC50 (BSC-1): > 200 µM | ΔTm [3]: -3.3 °C

CCOC(=O)c1cnc2c(ccc3ccccc32)c1Nc1ccc(N(C)C)cc1
IC50 [1]: 139 µM | Tm [2]: 36.3 °C | CC50 (BSC-1): > 200 µM | ΔTm [3]: -1.5 °C

Cc1cc2n(n1)C(c1cc(C(C)(C)C)c(O)cc1O)Nc1ccccc1-2 (stereo unspecified)
IC50 [1]: 138 µM | solubility ([5]; buffer): 19.1 µg/mL (≈ 54.7 µM) | EC50 (Vaccinia virus): 21.5 µM | selectivity ratio [4]: 4 | Tm [2]: 44.3 °C | CC50 (BSC-1): 92.8 µM | ΔTm [3]: 4.9 °C

COc1ccc(N2CCN(Cc3nc4c(c(=O)[nH]c(=O)n4C)n3Cc3ccc(Cl)cc3)CC2)cc1
IC50 [1]: > 200 µM | EC50 (Vaccinia virus): > 200 µM | selectivity ratio [4]: 0.4 | Tm [2]: 35.9 °C | CC50 (BSC-1): 92.8 µM | ΔTm [3]: -2.5 °C

CN(C)c1ccc(NC(=O)CSc2nc(-c3ccco3)cc(C(F)(F)F)n2)cc1
IC50 [1]: 140 µM | EC50 (Vaccinia virus): > 200 µM | selectivity ratio [4]: 4 | Tm [2]: 35.1 °C | CC50 (BSC-1): 57.2 µM | ΔTm [3]: -1.7 °C

Cn1c(=O)n(C)c2cc(NS(=O)(=O)c3ccc(C(C)(C)C)cc3)c(NCc3ccccc3)cc21
IC50 [1]: 132 µM | solubility ([5]; buffer): 0.9 µg/mL (≈ 1.88 µM) | EC50 (Vaccinia virus): 18.8 µM | selectivity ratio [4]: > 10 | Tm [2]: 48.4 °C | CC50 (BSC-1): > 200 µM | ΔTm [3]: 10 °C

COc1ccc(OCCn2c(NC(=O)c3ccc(OC)cc3)nc3ccccc32)cc1
IC50 [1]: 169 µM | EC50 (Vaccinia virus): 47.9 µM | selectivity ratio [4]: 0.5 | Tm [2]: 34.3 °C | CC50 (BSC-1): 23.2 µM | ΔTm [3]: -4.1 °C

COc1ccc(/C=C/c2nc(-c3ccccc3O)n(-c3ccccc3)n2)cc1OC
IC50 [1]: > 200 µM | EC50 (Vaccinia virus): > 200 µM | selectivity ratio [4]: 0.5 | Tm [2]: 34.7 °C | CC50 (BSC-1): 107 µM | ΔTm [3]: -3.7 °C

COc1ccc(Nc2cc(C(=O)NCCCN3CCN(c4ccccc4F)CC3)c3ccccc3n2)c(OC)c1
IC50 [1]: > 200 µM | EC50 (Vaccinia virus): 25.8 µM | selectivity ratio [4]: 8 | Tm [2]: 34.8 °C | CC50 (BSC-1): > 200 µM | ΔTm [3]: -3.6 °C

OC1COc2ccc(-c3cc(-c4ccc(F)cc4)c4c(n3)-c3cc(Cl)ccc3OC4)cc2N1 (stereo unspecified)
IC50 [1]: > 200 µM | EC50 (Vaccinia virus): 74.6 µM | selectivity ratio [4]: 3 | Tm [2]: 34.9 °C | CC50 (BSC-1): > 200 µM | ΔTm [3]: -3.5 °C

Oc1ccc(NCc2ccccc2OCc2ccccc2)cc1
IC50 [1]: 5.1 µM | solubility ([5]; buffer): 1.1 µg/mL (≈ 3.6 µM) | EC50 (Vaccinia virus): 7.1 µM | selectivity ratio [4]: 25 | Tm [2]: 53.3 °C | CC50 (BSC-1): 175 µM | ΔTm [3]: 14.9 °C

O=C1c2ccccc2-c2onc3c2C1C(NC1CCCCC1)C=C3NCCO (stereo unspecified)
IC50 [1]: 34.1 µM | solubility ([5]; phosphate buffer, read-out: solubility): 1.4 µg/mL (≈ 3.69 µM) | CC50 at 20 h [6]: 127 µM

COc1cc(-c2nc3ccc(Cl)cn3c2Nc2ccc3c(c2)OCCO3)ccc1O
IC50 [1]: > 200 µM | EC50 (Vaccinia virus): 10.8 µM | selectivity ratio [4]: 18 | Tm [2]: 36.9 °C | CC50 (BSC-1): > 200 µM | ΔTm [3]: -1.5 °C

Cc1ccccc1Nc1c(-c2ccc(Br)cc2O)nc2sccn12
IC50 [1]: > 200 µM | EC50 (Vaccinia virus): > 200 µM | selectivity ratio [4]: 9 | Tm [2]: 36.5 °C | CC50 (BSC-1): 142 µM | ΔTm [3]: -1.9 °C

COc1cc(-c2nc(-c3ccccc3)c(-c3ccc(Br)cc3)[nH]2)cc(OC)c1O
IC50 [1]: 91.2 µM | solubility ([5]; buffer): 1.4 µg/mL (≈ 3.1 µM) | EC50 (Vaccinia virus): 16.7 µM | selectivity ratio [4]: 3 | Tm [2]: 43 °C | CC50 (BSC-1): 57.2 µM | ΔTm [3]: 4.6 °C

CCOc1ccccc1C(=O)Nc1ccc2nc3c(c(Nc4ccc(OC)c(OC)c4)c2c1)CCCC3
IC50 [1]: 106 µM | EC50 (Vaccinia virus): > 200 µM | selectivity ratio [4]: 11 | Tm [2]: 36.3 °C | CC50 (BSC-1): 73.7 µM | ΔTm [3]: -2.1 °C

Cc1ccnc(NC(c2ccccc2F)c2ccc3cccnc3c2O)c1 (stereo unspecified)
IC50 [1]: 157 µM | EC50 (Vaccinia virus): 2.9 µM | selectivity ratio [4]: 69 | Tm [2]: 36.4 °C | CC50 (BSC-1): > 200 µM | ΔTm [3]: -2 °C

COc1cc(NC(=O)c2cccc3c2C(=O)N(C2CCCCC2)C3)cc(OC)c1OC
IC50 [1]: > 200 µM | EC50 (Vaccinia virus): > 200 µM | Tm [2]: 33.2 °C | CC50 (BSC-1): > 200 µM | ΔTm [3]: -4.9 °C

C=C(Cn1cc(C(=O)c2ccc(CC)cc2)c(=O)c2ccccc21)Nc1ccc(OC)c(OC)c1
IC50 [1]: > 200 µM | EC50 (Vaccinia virus): > 200 µM | selectivity ratio [4]: 0.3 | Tm [2]: 35.4 °C | CC50 (BSC-1): 52.9 µM | ΔTm [3]: -3.2 °C
